EphB4 antag – EphB4-ephrin-B2 interaction antagonists, primary screen, biochemical, TNYL-RAW peptide probe, fluorescence polarization; Ephrin type-B receptor 4 (Homo sapiens), P54760; AID 720, 2007; inhibition, % at 7 µM; 0.15% of 97,000 active; EphB4 LBD / TNYL-RAW-Alexa532 peptide;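 active means inhibition above the screen-wide mean inhibition plus 3 SD, cut at about 15% in these data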
Target sequence (P54760 whole entry, looked up, the tested form may be a part): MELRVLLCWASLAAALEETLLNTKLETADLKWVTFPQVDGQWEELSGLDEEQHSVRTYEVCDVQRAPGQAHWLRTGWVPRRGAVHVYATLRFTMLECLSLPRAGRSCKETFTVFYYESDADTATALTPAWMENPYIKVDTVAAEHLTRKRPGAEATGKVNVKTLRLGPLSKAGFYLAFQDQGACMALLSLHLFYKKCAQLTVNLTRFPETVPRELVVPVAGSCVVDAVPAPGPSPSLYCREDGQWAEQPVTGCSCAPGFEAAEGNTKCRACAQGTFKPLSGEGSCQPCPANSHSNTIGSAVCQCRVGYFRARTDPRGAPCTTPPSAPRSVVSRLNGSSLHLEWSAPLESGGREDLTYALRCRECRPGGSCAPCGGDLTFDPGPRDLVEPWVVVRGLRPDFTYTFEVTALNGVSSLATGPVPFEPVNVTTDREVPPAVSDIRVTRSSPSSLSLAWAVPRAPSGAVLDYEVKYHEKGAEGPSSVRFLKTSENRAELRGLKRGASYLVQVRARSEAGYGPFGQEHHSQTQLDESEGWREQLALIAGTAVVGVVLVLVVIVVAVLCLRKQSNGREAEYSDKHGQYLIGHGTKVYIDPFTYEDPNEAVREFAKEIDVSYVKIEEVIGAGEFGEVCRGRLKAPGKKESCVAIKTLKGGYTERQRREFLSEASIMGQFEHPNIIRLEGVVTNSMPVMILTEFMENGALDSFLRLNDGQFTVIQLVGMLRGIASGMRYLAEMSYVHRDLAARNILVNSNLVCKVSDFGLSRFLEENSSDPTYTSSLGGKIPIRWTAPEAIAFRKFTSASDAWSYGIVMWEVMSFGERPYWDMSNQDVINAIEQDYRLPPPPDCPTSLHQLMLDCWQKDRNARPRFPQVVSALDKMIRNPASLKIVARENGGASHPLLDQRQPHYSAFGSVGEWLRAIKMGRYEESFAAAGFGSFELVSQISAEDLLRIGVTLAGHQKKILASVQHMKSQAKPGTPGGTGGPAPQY
E coli WT exp – growth inhibitors of wild-type E. coli, primary screen, strain BW25113, expanded library, OD600; OD600 absorbance; growth inhibition, % at 100 µM; 0.15% of 98,000 active; AID 710, 2007;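 active means growth inhibition above about 50% at one test dose, limit read from the data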;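 further: growth measured after 20 h incubation at 37 °C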
PostGolgi ctrl – growth inhibition of yeast control strain, primary screen, counter-screen for post-Golgi transport modulator project; efflux-deficient yeast background strain, growth absorbance A615, 16 h; inhibition, % at 10 µM; 5% of 98,000 active
PostGolgi yeast – phenotypic screen on post-Golgi transport, primary screen. post-Golgi transport phenotypic cell assay. inhibition, % at 10 µM. 0.9% of 98,000 active. AID 739, 2007;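 further: yeast cells grown in 1536-well plates; yeast grown about 18 h at 30C before absorbance read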
Ecoli tolC – growth inhibitors of E. coli tolC mutant, primary screen, strain BW25113 ΔtolC::kan, 384-well. OD615. growth inhibition, % at 10 µM (by protocol). 2.2% of 65,000 active. AID 573, 2007;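 active means growth inhibition at or above a cutoff equal to the mean over every tested compound plus 3 SD, cut at about 60% in these data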;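 further: growth measured after 20 h incubation at 37 °C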
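Test system: tolC-deleted E. coli BW25113 | Medium: LB with kanamycin 50 µg/mL | Compound dosing: Single concentration, 10 µM final per compound | Schedule: 37 °C, 20 h exposure | Measured by: OD at 615 nm | Evaluation: Percent growth inhibition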
Numbers stand for hits. The list is not random: actives were taken first. Their share in the collection is about 6%. Unless noted, no stated cut-off is given here; in the data, active means inhibition above about 30%; inactive means the rest.

COc1ccc(-c2cc(-c3ccc(Br)cc3)nc3ncnn23)cc1OC was read as EphB4 antag inactive, E coli WT exp inactive, PostGolgi ctrl inactive and PostGolgi yeast inactive.
For C=CCn1c(SCC(=O)c2ccc(Br)cc2)nnc1C(CC(C)C)NC(=O)c1cccs1 (centres undefined) the results were EphB4 antag inactive, E coli WT exp inactive, PostGolgi ctrl inactive and PostGolgi yeast inactive.
O=C(CSc1nnc(Cc2cccs2)n1-c1ccc(Cl)cc1)NCc1ccc2c(c1)OCO2 was read as EphB4 antag inactive, E coli WT exp inactive, PostGolgi ctrl inactive and PostGolgi yeast inactive.
Cc1nn(-c2ccccc2)c2sc(C(=O)N3CCc4ccccc4C3)cc12 was read as E coli WT exp inactive, PostGolgi ctrl 44.8, PostGolgi yeast inactive and Ecoli tolC inactive.
Screening COCCNC(=O)C(c1ccccc1C)N(C(=O)Cn1nnc2ccccc21)c1cccnc1 (centres undefined) returned EphB4 antag inactive.
`COc1ccc2nc(C)cc(N3CCOCC3)c2c1` gave EphB4 antag inactive, E coli WT exp inactive, PostGolgi ctrl inactive, PostGolgi yeast inactive and Ecoli tolC inactive.
Screening Cc1cc(C)c2cc(CN(CCN3CCCC3)C(=O)Nc3ccc(F)cc3)c(=O)[nH]c2c1 returned EphB4 antag inactive, E coli WT exp inactive, PostGolgi ctrl inactive, PostGolgi yeast inactive and Ecoli tolC inactive.
For Clc1ccc(-c2nnc3sc(Cc4cccs4)nn23)cc1 the results were Ecoli tolC inactive.
Screening COc1cc(OC)cc(-c2cc3nc(C)cc(N4CCN(C(=O)c5ccco5)CC4)n3n2)c1 returned EphB4 antag inactive, E coli WT exp inactive, PostGolgi ctrl 30 and PostGolgi yeast inactive.
`CN(C)CCNC(=O)c1ccc2c(c1)N(Cc1ccc(F)cc1)CCS2` gave EphB4 antag inactive, E coli WT exp inactive, PostGolgi ctrl inactive, PostGolgi yeast inactive and Ecoli tolC inactive.
For COc1ccccc1-c1cc2nc(C)c(CCC(=O)NC(C)CCc3ccco3)c(C)n2n1 (centres undefined) the results were EphB4 antag inactive, E coli WT exp inactive, PostGolgi ctrl 37 and PostGolgi yeast inactive.
`Cc1ccc(N(CC(=O)Nc2cccc(C)c2)S(=O)(=O)c2cccc3nonc23)cc1` gave EphB4 antag inactive, E coli WT exp inactive, PostGolgi ctrl inactive, PostGolgi yeast inactive and Ecoli tolC 61.9.
Screening O=C(C1CC(c2ccccc2O)=NO1)N1CCCCC1 (centres undefined) returned EphB4 antag inactive, E coli WT exp inactive, PostGolgi ctrl inactive and PostGolgi yeast inactive.
For COc1ccc(C)cc1S(=O)(=O)Nc1cccc(Cl)c1 the results were EphB4 antag inactive, E coli WT exp inactive, PostGolgi ctrl 43, PostGolgi yeast inactive and Ecoli tolC inactive.
Screening COc1ccc(C(=O)Nc2nnc(-c3cccs3)s2)cc1 returned EphB4 antag inactive, E coli WT exp inactive, PostGolgi ctrl inactive and PostGolgi yeast inactive.
For Cc1nc2ccc(NC(=O)c3cccs3)cc2c(=O)n1Cc1ccc(Cl)cc1 the results were EphB4 antag inactive, E coli WT exp inactive, PostGolgi ctrl 32.4 and PostGolgi yeast inactive.
`CCCCOc1cc(C)nc(NCc2ccccc2)n1` gave EphB4 antag inactive, E coli WT exp inactive, PostGolgi ctrl 38, PostGolgi yeast inactive and Ecoli tolC 67.
Screening CC1(C)C(=O)Nc2ccccc2N1C(=O)COC(=O)c1ccc(Cl)c(S(=O)(=O)NCc2ccccc2)c1 returned EphB4 antag inactive, E coli WT exp inactive, PostGolgi ctrl inactive and PostGolgi yeast inactive.
`CCSc1nnc(NC(=O)c2ccccn2)s1` gave E coli WT exp 63.0, PostGolgi ctrl inactive, PostGolgi yeast inactive and Ecoli tolC 100.0.
`CC(C)N1C(=O)/C(=C/c2nc3ccccc3c(=O)n2-c2ccccc2)c2ccccc21` gave EphB4 antag inactive, E coli WT exp inactive, PostGolgi ctrl 31 and PostGolgi yeast inactive.
Fc1ccc(/C=C2\CCCC3=C2Nc2ncnn2C3c2ccc(F)cc2)cc1 (centres undefined) was read as EphB4 antag inactive, E coli WT exp inactive, PostGolgi ctrl 80.9 and PostGolgi yeast inactive.
Screening COCCNC(=O)c1cn(C)c2ccc(S(=O)(=O)N(C)C3CCCCC3)cc2c1=O returned EphB4 antag inactive, E coli WT exp inactive, PostGolgi ctrl 30, PostGolgi yeast inactive and Ecoli tolC inactive.
Cc1cc(C(=O)CN2C(=O)c3cccc(N)c3C2=O)c(C)n1Cc1cccs1 was read as EphB4 antag inactive, E coli WT exp inactive, PostGolgi ctrl inactive and PostGolgi yeast inactive.
Cc1ccc(N2C(=O)CC(Sc3nc4ccccc4o3)C2=O)cc1Cl (centres undefined) was read as EphB4 antag inactive, E coli WT exp inactive, PostGolgi ctrl 38.5 and PostGolgi yeast inactive.
Cc1nc(-c2ccccc2)sc1-c1nc(-c2cccs2)ncc1S(=O)(=O)c1ccccc1 was read as EphB4 antag inactive, E coli WT exp inactive, PostGolgi ctrl inactive and PostGolgi yeast inactive.
`CN1/C(=C/C(=O)c2nc(S(C)(=O)=O)ncc2Cl)C(C)(C)c2ccccc21` gave EphB4 antag inactive, E coli WT exp inactive, PostGolgi ctrl 60, PostGolgi yeast inactive and Ecoli tolC inactive.
For COc1ccccc1CNC(=O)c1oc2ccc(S(=O)(=O)N3CCCC3)cc2c1C the results were EphB4 antag inactive, E coli WT exp inactive, PostGolgi ctrl 31, PostGolgi yeast inactive and Ecoli tolC inactive.
For Cc1ccc2[nH]c(C(=O)O)c(-c3ccccc3)c2c1 the results were EphB4 antag inactive, E coli WT exp inactive, PostGolgi ctrl inactive, PostGolgi yeast inactive and Ecoli tolC inactive.
`O=C(Nc1ccc(S(=O)(=O)Nc2ncccn2)cc1)c1ccc(Br)s1` gave EphB4 antag inactive, E coli WT exp inactive, PostGolgi ctrl inactive and PostGolgi yeast inactive.
`COc1ccc(C2=CSC(/N=C/c3ccc(F)cc3)=NN2)cc1` gave EphB4 antag inactive, E coli WT exp inactive, PostGolgi ctrl inactive and PostGolgi yeast inactive.
Screening O=C1NCCCC1C(=O)Nc1ccccc1C(F)(F)F (centres undefined) returned EphB4 antag inactive, E coli WT exp inactive, PostGolgi ctrl inactive and PostGolgi yeast inactive.
`CS(=O)(=O)N1CCN(c2ccccc2NC(=O)c2ccc(Br)o2)CC1` gave EphB4 antag inactive, E coli WT exp inactive, PostGolgi ctrl 42 and PostGolgi yeast inactive.
For CC1=CC(=C2C(=O)c3ccccc3C2=O)C=C(C)N1Cc1ccco1 the results were EphB4 antag inactive, E coli WT exp inactive, PostGolgi ctrl 37, PostGolgi yeast inactive and Ecoli tolC inactive.
Screening Cn1c(-c2ccc3c(c2)OCO3)cnc1NC(=O)CCC(=O)NCCc1ccccc1 returned EphB4 antag inactive, E coli WT exp inactive, PostGolgi ctrl 34, PostGolgi yeast inactive and Ecoli tolC inactive.
COc1ccc(N2CCN(C(=O)c3csc4ccccc34)CC2)cc1 was read as EphB4 antag inactive, E coli WT exp inactive, PostGolgi ctrl inactive and PostGolgi yeast inactive.
For CCc1ccc2[nH]c(=O)c(C(c3nnnn3CCOC)N3CCN(c4ccc(F)cc4)CC3)cc2c1 (centres undefined) the results were EphB4 antag inactive, E coli WT exp inactive, PostGolgi ctrl inactive, PostGolgi yeast inactive and Ecoli tolC 78.

High-throughput results from PubChem.
